Laboratory results published in ChEMBL document CHEMBL4020840, “Synthesis and Biological Evaluation of Selenium-Containing 4-Anilinoquinazoline Derivatives as Novel Antimitotic Agents” (J Med Chem, 2018).
Where a name gives a salt, the structure may show the parent alone. The source made the active and inactive calls. No cut-off for these calls is given here.

Assays:
[1] = tested on: A549; assay: Antitumor activity against human A549 cells xenografted in Balb/c mouse assessed as tumor growth inhibition at 2.5 mg/kg, ip treated once in 2 days for 10 days relative to control; format: functional; settings: read-out: TGI
Outline: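 Male BALB/c nude mice, 5 weeks old, 18−20 g. Right flank injected sc with 0.1 mL of 1 × 10⁷ cells/mL log-phase A549 in FBS-free DMEM. At ~100 mm³, randomised into groups of 5 and dosed ip every 2 days; vehicle controls got equal volume. Tumour volume (0.5 × length × width²) and body weight recorded every 2 days.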

[2] = tested on: A549; assay: Induction of apoptosis in human A549 cells assessed as live cells at 4 nM after 24 hrs by Annexin V-FITC/propidium iodide staining based flow cytometry (reference value: 98.84%); format: functional
[3] = tested on: MGC-803; assay: Antiproliferative activity against human MGC803 cells after 48 hrs by MTT assay; format: functional, cell-based; settings: MGC-803, 48 h
Outline: (§1)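 MTT assay: log-phase cells plated at 5 × 10³/well for 24 h, then exposed to a range of test concentrations for 48 h. MTT (5 mg/mL) added for 4 h, formazan dissolved in DMSO, absorbance read at 570 nm. IC50 is the concentration giving 50% growth inhibition, from dose-response curves; at least three independent experiments, mean ± SE.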

[4] = tested on: A549; assay: Cell cycle arrest in human A549 cells assessed as accumulation at G2/M phase at 4 nM after 24 hrs by propidium iodide staining based flow cytometry (reference value: 10.13%); format: functional
Outline: (§2)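 A549 seeded in six-well plates at 3 × 10⁵ cells/well and treated for 12 or 24 h; vehicle 0.01% DMSO. Cells fixed overnight in ice-cold 70% ethanol, treated with RNase A at 37 °C for 30 min, then stained with PI at 4 °C for 30 min. About 10 000 events acquired by flow cytometry at 488 nm; three experiments.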

[5] = tested on: A549; assay: Induction of apoptosis in human A549 cells assessed as early apoptotic cells at 2 nM after 48 hrs by Annexin V-FITC/propidium iodide staining based flow cytometry (reference value: 1.48%); format: functional
[6] = Selectivity index, ratio of IC50 for HLF to IC50 for human A549 cells
Outline: (§3)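 MTT assay in normal cells and A549: seeding at 5 × 10³ cells/well for 24 h, 48 h compound exposure, then 5 mg/mL MTT for 4 h, DMSO solubilisation and absorbance at 570 nm. IC50 values came from dose–response curves of at least three independent experiments. Selectivity ratio = IC50 in normal cells / IC50 in A549.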

[7] = tested on: A549; assay: Induction of apoptosis in human A549 cells assessed as late apoptotic cells at 4 nM after 24 hrs by Annexin V-FITC/propidium iodide staining based flow cytometry (reference value: 0.08%); format: functional
[8] = tested on: A549; assay: Growth inhibition of human A549 cells after 48 hrs by MTT assay; format: functional, cell-based; settings: A549, 48 h
[9] = Selectivity index, ratio of IC50 for human BJ cells to IC50 for human A549 cells; format: functional; outline: as §3
[10] = tested on: A549; assay: Induction of apoptosis in human A549 cells assessed as early apoptotic cells at 2 nM after 24 hrs by Annexin V-FITC/propidium iodide staining based flow cytometry (reference value: 0.98%); format: functional
[11] = tested on: HCT-116; assay: Growth inhibition of human HCT116 cells after 48 hrs by MTT assay; format: functional, cell-based; settings: HCT-116, 48 h; outline: as §1
[12] = tested on: A549; assay: Induction of apoptosis in human A549 cells assessed as late apoptotic cells at 2 nM after 48 hrs by Annexin V-FITC/propidium iodide staining based flow cytometry (reference value: 0.03%); format: functional
[13] = tested on: RKO; assay: Growth inhibition of human RKO cells after 48 hrs by MTT assay; format: functional, cell-based; outline: as §1
[14] = tested on: MCF7; assay: Antiproliferative activity against human MCF7 cells after 48 hrs by MTT assay; format: functional, cell-based; settings: MCF7, 48 h; outline: as §1
[15] = tested on: HepG2; assay: Growth inhibition of human HepG2 cells after 48 hrs by MTT assay; format: functional, cell-based; settings: HepG2, 48 h; outline: as §1
[16] = tested on: A549; assay: Induction of apoptosis in human A549 cells assessed as live cells at 4 nM after 48 hrs by Annexin V-FITC/propidium iodide staining based flow cytometry (reference value: 98.49%); format: functional
[17] = tested on: A549; assay: Induction of apoptosis in human A549 cells assessed as necrotic cells at 4 nM after 48 hrs by Annexin V-FITC/propidium iodide staining based flow cytometry relative to control; format: functional
[18] = tested on: A549; assay: Induction of apoptosis in human A549 cells assessed as late apoptotic cells at 4 nM after 48 hrs by Annexin V-FITC/propidium iodide staining based flow cytometry (reference value: 0.03%); format: functional
[19] = tested on: A549; assay: Induction of apoptosis in human A549 cells assessed as live cells at 2 nM after 24 hrs by Annexin V-FITC/propidium iodide staining based flow cytometry (reference value: 98.84%); format: functional
[20] = (§4) Inhibition of porcine brain tubulin polymerization measured every 60 secs for 90 mins by DAPI staining based fluorescence assay; design: species or system Sus scrofa
Outline: (§5)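 Purified tubulin was tested in a kit assay. Final buffer: 80 mM PIPES sesquisodium (pH 6.9), 2.0 mM MgCl₂, 0.5 mM EGTA, 1 mM GTP, 10.2% glycerol. Compound (0.1–10 μM) was prewarmed at 37 °C for 1 min before tubulin was added. DAPI reporter fluorescence (ex 340 / em 410 nm) was read every 60 s for 90 min. Area under the curve gave percent inhibition versus control and the IC50.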

[21] = tested on: MDA-MB-231; assay: Growth inhibition of human MDA-MB-231 cells after 48 hrs by MTT assay; format: functional, cell-based; settings: MDA-MB-231, 48 h; outline: as §1
[22] = tested on: L02; assay: Antiproliferative activity against human LO2 cells after 48 hrs by MTT assay; format: cell-based; settings: L02, 48 h; outline: as §1
[23] = tested on: A549; assay: Induction of apoptosis in human A549 cells assessed as early apoptotic cells at 4 nM after 24 hrs by Annexin V-FITC/propidium iodide staining based flow cytometry (reference value: 0.98%); format: functional
[24] = tested on: HeLa; assay: Antiproliferative activity against human HeLa cells after 48 hrs by MTT assay; format: functional, cell-based; outline: as §1
[25] = tested on: LoVo; assay: Growth inhibition of human LoVo cells after 48 hrs by MTT assay; format: functional, cell-based; outline: as §1
[26] = tested on: A549/CDDP; assay: Growth inhibition of human A549/CDDP cells after 48 hrs by MTT assay; format: functional, cell-based; outline: as §1
[27] = tested on: A549; assay: Induction of apoptosis in human A549 cells assessed as early apoptotic cells at 4 nM after 48 hrs by Annexin V-FITC/propidium iodide staining based flow cytometry (reference value: 1.48%); format: functional
[28] = tested on: BJ; assay: Antiproliferative activity against human BJ cells after 48 hrs by MTT assay; format: cell-based; outline: as §1
[29] = tested on: A549; assay: Induction of apoptosis in human A549 cells assessed as late apoptotic cells at 2 nM after 24 hrs by Annexin V-FITC/propidium iodide staining based flow cytometry (reference value: 0.08%); format: functional
[30] = Resistance factor, ratio of IC50 for human A549/CDDP cells to IC50 for human A549 cells; format: functional
Outline: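 MTT assay: log-phase cells were seeded at 5 × 10³/well for 24 h, then exposed to a concentration series for 48 h. MTT (5 mg/mL) was added for 4 h, formazan was dissolved in DMSO, and A570 was read. IC50 values came from dose–response curves of at least three independent experiments. Resistance factor = IC50 in the resistant line / IC50 in the parental sensitive line.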

[31] = Growth inhibition of human HepG2/DOX cells after 48 hrs by MTT assay; format: functional, cell-based; outline: as §1
[32] = tested on: A549; assay: Cell cycle arrest in human A549 cells assessed as accumulation at G2/M phase at 4 nM after 12 hrs by propidium iodide staining based flow cytometry (reference value: 10.13%); format: functional; outline: as §2
[33] = tested on: A549; assay: Induction of apoptosis in human A549 cells assessed as live cells at 2 nM after 48 hrs by Annexin V-FITC/propidium iodide staining based flow cytometry (reference value: 98.49%); format: functional
[34] = tested on: A549; assay: Induction of apoptosis in human A549 cells assessed as necrotic cells at 2 nM after 24 hrs by Annexin V-FITC/propidium iodide staining based flow cytometry (reference value: 0.10%); format: functional
[35] = Selectivity index, ratio of IC50 for human LO2 cells to IC50 for human A549 cells; format: functional; outline: as §3
[36] = Antiproliferative activity against HLF after 48 hrs by MTT assay; format: cell-based; settings: Homo sapiens; outline: as §1
[37] = tested on: A549; assay: Induction of apoptosis in human A549 cells assessed as necrotic cells at 4 nM after 24 hrs by Annexin V-FITC/propidium iodide staining based flow cytometry (reference value: 0.10%); format: functional
[38] = tested on: A549; assay: Induction of apoptosis in human A549 cells assessed as necrotic cells at 2 nM after 48 hrs by Annexin V-FITC/propidium iodide staining based flow cytometry relative to control; format: functional
[39] = tested on: A549; assay: Cell cycle arrest in human A549 cells assessed as accumulation at G2/M phase up to 24 hrs by propidium iodide staining based flow cytometry; format: functional; outline: as §2
[40] = species on record: Sus scrofa; assay: as §4; outline: as §5
[41] = species on record: Sus scrofa; assay: Inhibition of porcine brain tubulin polymerization at 7.5 uM measured every 60 secs for 90 mins by DAPI staining based fluorescence assay relative to control; outline: as §5
[42] = tested on: A549; assay: Antimigratory activity against human A549 cells assessed as suppression of wound healing at 4 nM after 24 hrs by phase contrast microscopic method; format: functional, cell-based
Outline: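 Scratch wound assay: A549 plated at 5 × 10⁴ cells/dish and grown 24 h before scraping with a 10 μL tip. Medium then swapped to serum-free DMEM containing compound (4 nM) for 24 h. After a PBS wash, wound images taken at 0 and 24 h; at least three independent experiments.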

Structure (SMILES) | inhibition in vivo at 2.5 mg/kg [1] | IC50 [3] | Ratio IC50 [6] | IC50 [8] | Ratio IC50 [9] | IC50 [11] | IC50 [13] | IC50 [14] | IC50 [15] | IC50 [20] | IC50 [21] | IC50 [22] | IC50 [24] | IC50 [25] | IC50 [26] | IC50 [28] | Ratio IC50 [30] | IC50 [31] | Ratio IC50 [35] | IC50 [36] | also measured
C[Se]c1ccc(N(C)c2nc(C)nc3ccccc23)cc1 | 75.7% | – | – | – | – | – | – | – | – | – | – | – | – | – | – | – | – | – | – | – | –
COc1ccc(N(C)c2nc(C)nc3ccccc23)cc1 [VERUBULIN HYDROCHLORIDE] | 68.6% | – | – | – | – | – | – | – | – | – | – | – | – | – | – | – | – | – | – | – | –
C[Se]c1ccc(N(C)c2nc(C)nc3ccccc23)cc1F [listing 1 of 2 here] | – | 7 nM | 9.5 | 2 nM | 9.5 | 6 nM | 7 nM | 9 nM | 4 nM | 1270 nM | 5 nM | 16 nM | 5 nM | 9 nM | 11 nM | 19 nM | 3.67 | 5 nM | 8 | 19 nM | Activity [2]: 60.27%; Activity [4]: 79.71%; Activity [5]: 12.22%; Activity [7]: 1.97%; Activity [10]: 10.96%; Activity [12]: 16.6%; Activity [16]: 34.36%; Activity [17]: 12.82%; Activity [18]: 25.29%; Activity [19]: 85.06%; Activity [23]: 36.98%; Activity [27]: 27.52%; Activity [29]: 2.46%; Activity [32]: 60.89%; Activity [33]: 63.84%; Activity [34]: 1.52%; Activity [37]: 0.78%; Activity [38]: 7.34%
COc1ccc(N(C)c2nc(C)nc3ccccc23)cc1 [VERUBULIN] | – | 8 nM | 9 | 3 nM | 7.5 | 4 nM | 3 nM | 11 nM | 5 nM | 2740 nM | 8 nM | 13 nM | 5 nM | 8 nM | 9 nM | 15 nM | 3 | 11 nM | 6.5 | 18 nM | –
C[Se]c1ccc(N(C)c2nc(C)nc3ccccc23)cc1F [listing 2 of 2 here] | – | – | – | – | – | – | – | – | – | – | – | – | – | – | – | – | – | – | – | – | Activity [39]: Dose-dependent effect; inhibition [40]: Dose-dependent effect; inhibition [41]: 90.5%; Activity [42]: Active
